Values after ≈ are worked out from the molar mass of the structure shown. Active and inactive are the calls of the source. No cut-off for these calls is given here.
Assays:
Enterococcus faecium [1] = assay: Bacteriostatic activity against vancomycin-resistant Enterococcus faecium DSM 17050 by time kill study; type: functional, organism-based
Escherichia coli [2] = assay: Bacteriostatic activity against Escherichia coli ATCC 35218 expressing LacR by time kill study; type: functional, organism-based
Pseudomonas aeruginosa [3] = assay: Bacteriostatic activity against Pseudomonas aeruginosa ATCC 27853 by time kill study; type: functional, organism-based
Staphylococcus aureus [4] = assay: Antibacterial activity against methicillin-resistant Staphylococcus aureus ATCC 33592 at >1 ug/mL after 48 hrs; type: functional, organism-based
Streptococcus pneumoniae [5] = assay: Antibacterial activity against penicillin-resistant Streptococcus pneumoniae DSM 11865 at >1 ug/mL after 48 hrs; type: functional, organism-based
Enterococcus faecium [6] = assay: Antibacterial activity against vancomycin-resistant Enterococcus faecium DSM 17050 at >1 ug/mL after 48 hrs; type: functional, organism-based
Escherichia coli [7] = assay: Antibacterial activity against Escherichia coli ATCC 35218 expressing LacR at >1 ug/mL after 48 hrs; type: functional, organism-based
Pseudomonas aeruginosa [8] = assay: Antibacterial activity against Pseudomonas aeruginosa ATCC 27853 at >1 ug/mL after 48 hrs; type: functional, organism-based
Staphylococcus aureus [9] = assay: Bacteriostatic activity against methicillin-resistant Staphylococcus aureus ATCC 33592 by time kill study in presence of fetal calf serum; type: functional, organism-based
Streptococcus pneumoniae [10] = assay: Bacteriostatic activity against penicillin-resistant Streptococcus pneumoniae DSM 11865 by time kill study in presence of fetal calf serum; type: functional, organism-based
Enterococcus faecium [11] = assay: Bacteriostatic activity against vancomycin-resistant Enterococcus faecium DSM 17050 by time kill study in presence of fetal calf serum; type: functional, organism-based
Escherichia coli [12] = assay: Bacteriostatic activity against Escherichia coli ATCC 35218 expressing LacR by time kill study in presence of fetal calf serum; type: functional, organism-based
Pseudomonas aeruginosa [13] = assay: Bacteriostatic activity against Pseudomonas aeruginosa ATCC 27853 by time kill study in presence of fetal calf serum; type: functional, organism-based
Streptococcus pneumoniae [14] = assay: Antibacterial activity against penicillin-resistant Streptococcus pneumoniae DSM 11865; type: functional; settings: Streptococcus pneumoniae, DSM 11865
Staphylococcus aureus [15] = assay: Antibacterial activity against methicillin-resistant Staphylococcus aureus ATCC 33592; type: functional; settings: Staphylococcus aureus, ATCC 33592
Enterococcus faecium [16] = assay: Antibacterial activity against vancomycin-resistant Enterococcus faecium DSM 17050; type: functional; settings: Enterococcus faecium, DSM 17050
Escherichia coli [17] = assay: Antibacterial activity against Escherichia coli ATCC 35218 expressing LacR; type: functional
Pseudomonas aeruginosa [18] = assay: Antibacterial activity against Pseudomonas aeruginosa ATCC 27853; type: functional
[19] = Solubility of the compound in PBS buffer at pH 7.4; type: physicochemical
[20] = Chemical stability of the compound in PBS buffer up to 24 hrs at pH 7.4; type: physicochemical; settings: pH 7.4, 24 h
[21] = Drug degradation in PBS buffer over 24 hrs in presence of GSH; type: physicochemical; settings: PBS buffer with GSH; read-out: Drug degradation
How it was run: (§1)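 Parent compound incubated in PBS buffer with 10 mM GSH or 10 mM i-BuNH2 for 24 h; read-out is the decrease in parent compound concentration over that period.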

[22] = Drug degradation in PBS buffer over 24 hrs in presence of i-BuNH2; type: physicochemical; settings: PBS buffer with i-BuNH2; read-out: Drug degradation; how it was run: as §1
Cytochrome P450 3A4 = Cytochrome P450 3A4 (Homo sapiens, UniProt P08684); assay: Inhibition of CYP3A4; type: ADME
Cytochrome P450 2D6 = Cytochrome P450 2D6 (Homo sapiens, UniProt P10635); assay: Inhibition of CYP2D6; type: ADME
hERG (KCNH2) = hERG (KCNH2) (Homo sapiens, UniProt Q12809); assay: Inhibition of human ERG at 10 uM
[23] = Clearance in Swiss mouse at 7.5 mg/kg, iv; type: ADME, organism-based; set-up: dose 7.5 mg/kg, route intravenous; settings: in vivo
How it was run: (§2)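 Male Swiss mice dosed 7.5 mg/kg iv; plasma pharmacokinetics gave clearance, steady-state volume of distribution, Cmax and plasma half-life.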

[24] = Volume of distribution at steady state in Swiss mouse at 7.5 mg/kg, iv; type: ADME, organism-based; set-up: dose 7.5 mg/kg, route intravenous; settings: in vivo, read-out: Vdss; how it was run: as §2
[25] = Cmax in Swiss mouse at 7.5 mg/kg, iv; type: ADME, organism-based; set-up: dose 7.5 mg/kg, route intravenous; settings: in vivo; how it was run: as §2
[26] = Half life in Swiss mouse plasma at 7.5 mg/kg, iv; type: ADME, organism-based; set-up: dose 7.5 mg/kg, route intravenous; how it was run: as §2
Staphylococcus aureus [27] = assay: Antibacterial activity against methicillin-resistant Staphylococcus aureus ATCC 33592 infected in mouse assessed as host survival at 20 mg/kg/day, sc relative to control; type: functional; settings: ATCC 33592, sc, route subcutaneous
How it was run: (§3)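 Mice with MRSA ATCC33592 septicemia were dosed sc at 20, 40 or 80 mg/kg/d in 5% ethanol/5% Solutol/Tris-NaCl buffer pH 9. Survival was scored in six animals per group, and log reduction of blood bacteremia in five animals per group. Results are given as mean ± sem against the vehicle-treated group (P < 0.05 or P < 0.001).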

Staphylococcus aureus [28] = assay: Antibacterial activity against methicillin-resistant Staphylococcus aureus ATCC 33592 infected in mouse assessed as host survival at 40 mg/kg/day, sc relative to control; type: functional; settings: ATCC 33592, sc, route subcutaneous; how it was run: as §3
Staphylococcus aureus [29] = assay: Antibacterial activity against methicillin-resistant Staphylococcus aureus ATCC 33592 infected in mouse assessed as host survival at 80 mg/kg/day, sc relative to control; type: functional; settings: ATCC 33592, sc, route subcutaneous; how it was run: as §3
Staphylococcus aureus [30] = assay: Antibacterial activity against methicillin-resistant Staphylococcus aureus ATCC 33592 infected in mouse assessed as host survival at 3 mg/kg/day, iv relative to control; type: functional
Staphylococcus aureus [31] = assay: Antibacterial activity against methicillin-resistant Staphylococcus aureus ATCC 33592 infected in mouse assessed as host survival at 10 mg/kg/day, iv relative to control; type: functional
Staphylococcus aureus [32] = assay: Antibacterial activity against methicillin-resistant Staphylococcus aureus ATCC 33592 infected in mouse assessed as host survival at 15 mg/kg/day, iv relative to control; type: functional
Staphylococcus aureus [33] = assay: Antibacterial activity against methicillin-resistant Staphylococcus aureus ATCC 33592 infected in mouse assessed as log reduction in bacteremia at 20 mg/kg/day, sc relative to control; type: functional; settings: route subcutaneous; how it was run: as §3
Staphylococcus aureus [34] = assay: Antibacterial activity against methicillin-resistant Staphylococcus aureus ATCC 33592 infected in mouse assessed as log reduction in bacteremia at 40 mg/kg/day, sc relative to control; type: functional; settings: route subcutaneous; how it was run: as §3
Staphylococcus aureus [35] = assay: Antibacterial activity against methicillin-resistant Staphylococcus aureus ATCC 33592 infected in mouse assessed as log reduction in bacteremia at 80 mg/kg/day, sc relative to control; type: functional; settings: route subcutaneous; how it was run: as §3
Staphylococcus aureus [36] = assay: Antibacterial activity against methicillin-resistant Staphylococcus aureus ATCC 33592 infected in mouse assessed as log reduction in bacteremia at 3 mg/kg/day, iv relative to control; type: functional
Staphylococcus aureus [37] = assay: Antibacterial activity against methicillin-resistant Staphylococcus aureus ATCC 33592 infected in mouse assessed as log reduction in bacteremia at 10 mg/kg/day, iv relative to control; type: functional
Staphylococcus aureus [38] = assay: Antibacterial activity against methicillin-resistant Staphylococcus aureus ATCC 33592 infected in mouse assessed as log reduction in bacteremia at 15 mg/kg/day, iv relative to control; type: functional
Staphylococcus aureus [39] = assay: Antibacterial activity against methicillin-resistant Staphylococcus aureus ATCC 33592 infected in iv dosed mouse assessed as increase in host survival; type: functional, organism-based
Staphylococcus aureus [40] = assay: Antibacterial activity against methicillin-resistant Staphylococcus aureus ATCC 33592 infected in iv dosed mouse assessed as decrease in bacteremia; type: functional, organism-based
Staphylococcus aureus [41] = assay: Antibacterial activity against methicillin-resistant Staphylococcus aureus ATCC 33592 infected in mouse assessed as host survival at 20 mg/kg/day, iv relative to control; type: functional
Staphylococcus aureus [42] = assay: Antibacterial activity against methicillin-resistant Staphylococcus aureus ATCC 33592 infected in mouse assessed as log reduction in bacteremia at 20 mg/kg/day, iv relative to control; type: functional

Chain of Cytochrome P450 3A4 (P08684 whole entry): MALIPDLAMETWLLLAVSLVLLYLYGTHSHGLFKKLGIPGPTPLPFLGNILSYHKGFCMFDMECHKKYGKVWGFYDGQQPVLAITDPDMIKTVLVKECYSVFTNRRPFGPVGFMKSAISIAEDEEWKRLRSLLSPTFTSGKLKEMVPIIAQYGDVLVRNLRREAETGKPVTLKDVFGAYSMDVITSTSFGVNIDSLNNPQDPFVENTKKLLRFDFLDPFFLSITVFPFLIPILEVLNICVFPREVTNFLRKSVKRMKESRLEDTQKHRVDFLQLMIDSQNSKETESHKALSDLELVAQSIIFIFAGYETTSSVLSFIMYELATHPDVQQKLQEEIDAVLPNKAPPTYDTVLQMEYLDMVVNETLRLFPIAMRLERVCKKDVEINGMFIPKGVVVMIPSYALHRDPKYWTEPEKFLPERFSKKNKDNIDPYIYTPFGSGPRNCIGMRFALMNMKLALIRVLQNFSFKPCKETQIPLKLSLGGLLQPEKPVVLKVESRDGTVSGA
Chain of hERG (KCNH2) (Q12809 whole entry): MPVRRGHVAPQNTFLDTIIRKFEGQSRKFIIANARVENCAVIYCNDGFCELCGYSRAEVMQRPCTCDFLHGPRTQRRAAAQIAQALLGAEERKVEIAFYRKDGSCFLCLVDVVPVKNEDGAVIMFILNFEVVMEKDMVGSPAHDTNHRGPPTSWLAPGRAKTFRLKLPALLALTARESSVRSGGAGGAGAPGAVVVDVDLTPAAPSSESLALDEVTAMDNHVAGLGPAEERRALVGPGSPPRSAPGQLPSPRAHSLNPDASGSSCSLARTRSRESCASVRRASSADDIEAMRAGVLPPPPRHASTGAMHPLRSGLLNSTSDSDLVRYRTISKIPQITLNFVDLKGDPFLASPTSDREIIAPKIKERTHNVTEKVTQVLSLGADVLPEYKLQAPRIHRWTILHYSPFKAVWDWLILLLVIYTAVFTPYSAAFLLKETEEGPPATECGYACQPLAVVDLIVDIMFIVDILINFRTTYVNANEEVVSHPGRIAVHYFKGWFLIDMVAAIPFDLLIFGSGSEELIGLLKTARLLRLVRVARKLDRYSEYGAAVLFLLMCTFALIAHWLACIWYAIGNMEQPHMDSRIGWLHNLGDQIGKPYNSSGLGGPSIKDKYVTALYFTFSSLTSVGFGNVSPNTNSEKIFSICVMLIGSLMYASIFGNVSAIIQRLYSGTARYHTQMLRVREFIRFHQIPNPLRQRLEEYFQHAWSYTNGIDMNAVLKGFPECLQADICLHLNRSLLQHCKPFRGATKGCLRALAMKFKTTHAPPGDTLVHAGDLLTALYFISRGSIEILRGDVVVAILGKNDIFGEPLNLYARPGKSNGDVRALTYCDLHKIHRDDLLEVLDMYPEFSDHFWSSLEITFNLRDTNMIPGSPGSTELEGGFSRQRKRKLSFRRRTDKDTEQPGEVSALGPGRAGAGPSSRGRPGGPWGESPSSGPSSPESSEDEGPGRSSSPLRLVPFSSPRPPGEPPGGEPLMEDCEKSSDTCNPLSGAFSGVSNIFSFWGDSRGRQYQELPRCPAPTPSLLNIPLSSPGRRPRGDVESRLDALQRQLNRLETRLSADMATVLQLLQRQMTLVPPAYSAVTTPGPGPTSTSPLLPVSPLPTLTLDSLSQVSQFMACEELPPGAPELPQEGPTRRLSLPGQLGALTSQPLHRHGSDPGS
Chain of Cytochrome P450 2D6 (P10635 whole entry): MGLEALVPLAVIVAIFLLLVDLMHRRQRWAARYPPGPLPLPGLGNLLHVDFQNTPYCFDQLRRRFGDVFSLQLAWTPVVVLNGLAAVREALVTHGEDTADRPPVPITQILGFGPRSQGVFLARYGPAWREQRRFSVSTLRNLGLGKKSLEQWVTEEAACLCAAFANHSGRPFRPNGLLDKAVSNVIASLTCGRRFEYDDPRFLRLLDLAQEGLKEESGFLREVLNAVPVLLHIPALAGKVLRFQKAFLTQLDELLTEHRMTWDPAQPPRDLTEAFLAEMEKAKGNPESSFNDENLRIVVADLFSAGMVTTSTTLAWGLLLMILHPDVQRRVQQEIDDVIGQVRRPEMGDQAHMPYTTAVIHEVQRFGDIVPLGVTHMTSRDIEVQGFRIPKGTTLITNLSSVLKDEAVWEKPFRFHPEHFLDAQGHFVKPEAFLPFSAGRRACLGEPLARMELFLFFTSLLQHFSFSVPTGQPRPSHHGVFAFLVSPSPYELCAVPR

With `CCCCCCc1c(O)c(Cl)cc2c1O[C@]1(C2=O)C(Cl)=C(Cl)C(=O)N1C` (stereo in doubt; form 2) the Activity (Enterococcus faecium [1]) was “Dose-dependent effect”, the Activity (Escherichia coli [2]) was “Dose-dependent effect” and the Activity (Pseudomonas aeruginosa [3]) was “Dose-dependent effect”. The Activity (Staphylococcus aureus [4]) was “Active”, the Activity (Streptococcus pneumoniae [5]) was “Active” and the Activity (Enterococcus faecium [6]) was “Active”. The Activity (Escherichia coli [7]) was “Active”, the Activity (Pseudomonas aeruginosa [8]) was “Active” and the Activity (Staphylococcus aureus [9]) was “inactive”. The Activity (Streptococcus pneumoniae [10]) was “inactive”, the Activity (Enterococcus faecium [11]) was “inactive” and the Activity (Escherichia coli [12]) was “inactive”. The Activity (Pseudomonas aeruginosa [13]) was “inactive”.
Molecule `CCCCCCc1c(O)ccc2c1O[C@]1(C2=O)C(Cl)=C(Cl)C(=O)N1C` [ARMENIASPIROLE A] has an IC80 (Streptococcus pneumoniae [14]) of 2300 nM, an IC80 (Staphylococcus aureus [15]) of 125 nM and an IC80 (Enterococcus faecium [16]) of 8200 nM. For the same molecule, the IC80 (Escherichia coli [17]) was over 30000 nM, the IC80 (Pseudomonas aeruginosa [18]) was over 30000 nM and the solubility [19] was 25 µg/mL (≈ 65.1 µM). The Stability [20] was “Stable”, the degraded at 24 h [21] was 30% and the degraded at 24 h [22] was under 10%. For the same molecule, the Activity (Staphylococcus aureus [4]) was “Active”, the Activity (Streptococcus pneumoniae [5]) was “Active” and the Activity (Enterococcus faecium [6]) was “Active”. The Activity (Escherichia coli [7]) was “Active”, the Activity (Pseudomonas aeruginosa [8]) was “Active” and the IC50 (Cytochrome P450 3A4) was over 10000 nM. The IC50 (Cytochrome P450 2D6) was over 10000 nM, the inhibition at 10 µM (hERG (KCNH2)) was under 35% and the clearance [23] was 20 mL/min/kg. For the same molecule, the Vd [24] was 2.4 L/kg, the Cmax [25] was 27400 ng/mL and the half-life [26] was 3 h. It also gave a survival at 20 mg/kg/day (Staphylococcus aureus [27]) of 0%, a survival at 40 mg/kg/day (Staphylococcus aureus [28]) of 50% and a survival at 80 mg/kg/day (Staphylococcus aureus [29]) of 50%. The survival at 3 mg/kg/day (Staphylococcus aureus [30]) was 0%, the survival at 10 mg/kg/day (Staphylococcus aureus [31]) was 33% and the survival at 15 mg/kg/day (Staphylococcus aureus [32]) was 67%. It also gave an FC (Staphylococcus aureus [33]) of 0.2, an FC (Staphylococcus aureus [34]) of 0.8 and an FC (Staphylococcus aureus [35]) of 1.7. For the same molecule, the FC (Staphylococcus aureus [36]) was 0.05, the FC (Staphylococcus aureus [37]) was 0.9 and the FC (Staphylococcus aureus [38]) was 2.8. For the same molecule, the Survival (Staphylococcus aureus [39]) was “Dose-dependent effect”, the Activity (Staphylococcus aureus [40]) was “Dose-dependent effect” and the Activity (Staphylococcus aureus [9]) was “inactive”. The Activity (Streptococcus pneumoniae [10]) was “inactive”, the Activity (Enterococcus faecium [11]) was “inactive” and the Activity (Escherichia coli [12]) was “inactive”. The Activity (Pseudomonas aeruginosa [13]) was “inactive”.
For `CC(C)CCCc1c(O)ccc2c1O[C@]1(C2=O)C(Cl)=C(Cl)C(=O)N1C` [ARMENIASPIROLE B], the solubility [19] was 10 µg/mL (≈ 26 µM), the Stability [20] was “Stable” and the Activity (Staphylococcus aureus [4]) was “Active”. The Activity (Streptococcus pneumoniae [5]) was “Active”, the Activity (Enterococcus faecium [6]) was “Active” and the Activity (Escherichia coli [7]) was “Active”. The Activity (Pseudomonas aeruginosa [8]) was “Active”, the Activity (Staphylococcus aureus [9]) was “inactive” and the Activity (Streptococcus pneumoniae [10]) was “inactive”. The Activity (Enterococcus faecium [11]) was “inactive”, the Activity (Escherichia coli [12]) was “inactive” and the Activity (Pseudomonas aeruginosa [13]) was “inactive”.
With `CC[C@H](C)CCCc1c(O)ccc2c1O[C@]1(C2=O)C(Cl)=C(Cl)C(=O)N1C` [ARMENIASPIROLE C] the solubility [19] was 5 µg/mL (≈ 12.6 µM), the Stability [20] was “Stable” and the Activity (Staphylococcus aureus [4]) was “Active”. The Activity (Streptococcus pneumoniae [5]) was “Active”, the Activity (Enterococcus faecium [6]) was “Active” and the Activity (Escherichia coli [7]) was “Active”. For the same molecule, the Activity (Pseudomonas aeruginosa [8]) was “Active”, the Activity (Staphylococcus aureus [9]) was “inactive” and the Activity (Streptococcus pneumoniae [10]) was “inactive”. For the same molecule, the Activity (Enterococcus faecium [11]) was “inactive”, the Activity (Escherichia coli [12]) was “inactive” and the Activity (Pseudomonas aeruginosa [13]) was “inactive”.
`CN[C@H](CC(C)C)C(=O)N[C@H]1C(=O)N[C@@H](CC(N)=O)C(=O)N[C@H]2C(=O)N[C@H]3C(=O)N[C@H](C(=O)N[C@H](C(=O)O)c4cc(O)cc(O)c4-c4cc3ccc4O)[C@H](O)c3ccc(c(Cl)c3)Oc3cc2cc(c3O[C@@H]2O[C@H](CO)[C@@H](O)[C@H](O)[C@H]2O[C@H]2C[C@](C)(N)[C@H](O)[C@H](C)O2)Oc2ccc(cc2Cl)[C@H]1O` [VANCOMYCIN] gave an IC80 (Streptococcus pneumoniae [14]) of 200 nM, an IC80 (Staphylococcus aureus [15]) of 400 nM and an IC80 (Enterococcus faecium [16]) of over 30000 nM. It also gave a survival at 40 mg/kg/day (Staphylococcus aureus [28]) of 100%, a survival at 20 mg/kg/day (Staphylococcus aureus [41]) of 100% and an FC (Staphylococcus aureus [34]) of 4. For the same molecule, the FC (Staphylococcus aureus [42]) was 4.2.

From ChEMBL document CHEMBL2086221, “Armeniaspiroles, a new class of antibacterials: Antibacterial activities and total synthesis of 5-chloro-Armeniaspirole A” (Bioorg Med Chem Lett, 2012)
